Screens (PubChem)
This is a sample that favours compounds with a hit; in the whole collection about 3.5% have one here.
MrgX1 antag = human MrgX1 receptor antagonism, primary screen; Q96LB2; MRGX1-HEK293 calcium flux, Fluo-4, BAM8-22 antagonism; hits give low values; B-score at 10 µM; actives 1.3% (n = 310,000); AID 588676;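 active = calcium-response B-score plate-corrected more than 3 library SD below zero, starting fluorescence within 5 deviations, no agonist response on first addition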;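 also: peak minus trough fluorescence over baseline after final BAM8-22 challenge near maximal dose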
Target sequence (Q96LB2 whole entry, looked up): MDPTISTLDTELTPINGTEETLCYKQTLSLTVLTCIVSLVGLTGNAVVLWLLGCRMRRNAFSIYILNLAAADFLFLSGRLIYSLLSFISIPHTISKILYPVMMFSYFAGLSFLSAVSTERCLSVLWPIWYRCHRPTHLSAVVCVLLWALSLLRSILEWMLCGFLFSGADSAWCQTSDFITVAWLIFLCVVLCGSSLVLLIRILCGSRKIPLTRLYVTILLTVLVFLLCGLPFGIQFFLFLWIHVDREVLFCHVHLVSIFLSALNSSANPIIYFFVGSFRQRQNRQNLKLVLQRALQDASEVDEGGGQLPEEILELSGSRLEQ
RGS4 block = inhibitors of human RGS4. HEK293 M3R/RGS4 inducible, Fluo-4 calcium flux; hits give high values; triggered by carbachol at its EC20. P49798. AID 463165. B-score at 10 µM. actives 0.45% (n = 310,000);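 active = B-score, a plate-corrected calcium signal, over three deviations above library mean, with baseline fluorescence within five deviations of library mean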;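 also: RGS4 expression induced by doxycycline in cells with stable M3 receptor; B-score is computed from the integrated fluorescence ratio over baseline after carbachol; higher B-score means a larger calcium signal and so more RGS4 inhibition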
Target sequence (P49798 whole entry, looked up): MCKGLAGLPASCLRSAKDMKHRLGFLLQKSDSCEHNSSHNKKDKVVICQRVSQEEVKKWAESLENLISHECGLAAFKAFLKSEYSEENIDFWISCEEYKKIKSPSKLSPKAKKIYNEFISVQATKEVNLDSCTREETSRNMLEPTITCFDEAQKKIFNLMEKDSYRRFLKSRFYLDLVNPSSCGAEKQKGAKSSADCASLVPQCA
RGS4 act = potentiators or activators of RGS4. HEK293 M3R/inducible RGS4, carbachol calcium flux Fluo4; hits give low values. B-score at 10 µM. actives 0.92% (n = 310,000);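 active = B-score of the integrated calcium signal more than 4 SD below the library mean, with starting fluorescence not abnormally high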;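 also: negative B-score means reduced calcium response which marks RGS4 activation or potentiation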
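Reagent: ECmax carbachol challenge; Test system: M3R-expressing HEK293 line, RGS4 induced by doxycycline; Schedule: overnight RGS4 induction, 30 min dye load 37 °C, 20 min compound RT; Detection: calcium dye Fluo4 fluorescence; Read-out: Agonist-evoked peak-minus-minimum fluorescence over baseline, integrated ratio, B score.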
MrgX1 ag = agonists of human MrgX1 receptor; B-score at 10 µM; MrgX1-HEK293 cells, Fluo-4 calcium fluorescence, agonist mode; hits give high values; actives 0.44% (n = 310,000); Q96LB2;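 active = calcium response B-score plate-corrected fluorescence ratio at least 3 library SD, with starting fluorescence B-score inside 5 SD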
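System: HEK293 cells stably expressing human MrgX1 receptor; Dosing: test compound in the initial addition of three; Schedule: overnight plating, then 30 min 37 °C plus 30 min room-temperature dye loading; Detection: kinetic calcium dye fluorescence, Fluo-4 NW; Controls: per-plate positive and negative controls for Z′ factor.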
MrgX1 allo act = human MrgX1 positive allosteric modulation, primary screen; AID 588675; Q96LB2; B-score at 10 µM; actives 0.63% (n = 310,000); MrgX1-HEK293, Fluo-4 calcium flux, FDSS; hits give high values;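 active = plate-corrected calcium response at least 3 library SD above typical, normal starting fluorescence, not activating the receptor alone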;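 also: compound read alongside a low EC10 to EC30 dose of BAM8-22 agonist; peak minus trough fluorescence over baseline measured at the second addition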
MrgX1 ag reconf = reconfirmed activator of human MrgX1 receptor signaling. actives 78% (n = 600). AID 602412. MrgX1-HEK293, Fluo-4 calcium fluorescence, FDSS. activation, % at 10 µM. shares compounds with MrgX1 ag;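 active = calcium signal rise, corrected for plate position, at least 3 library SD high, with starting brightness within 5 such deviations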
HEK293 Ca flux = activity in parental HEK293 cells lacking MrgX1. fluorescence ratio F(max-min)/F0 at 10 µM. Fluo-4 calcium fluorescence, FDSS. actives 2% (n = 4,000). shares compounds with MrgX1 antag;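 active = duplicate-averaged calcium fluorescence ratio at least three times the standard deviation of buffer wells, a nonspecific response in parental cells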
HEK293 Ca counter = activity in parental HEK293 cells without MrgX1; shares compounds with MrgX1 antag; parental HEK293 calcium flux, Fluo-4 fluorescence ratio; hits give high values; fluorescence ratio F(max-min)/F0 at 10 µM; actives 0.4% (n = 4,000); AID 624114;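 active = calcium fluorescence ratio, averaged over duplicates, at least 3 SD of the buffer-well ratio, meaning a nonspecific response in receptor-free cells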;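 also: untransfected parental HEK293 lacking MrgX1 used as counterscreen for MrgX1 allosteric activators; fluorescence change taken during the second addition on a kinetic imager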
HEK293 Ca cntr2 = counter-screen for MrgX1 activators: effect in parental HEK293 cells; shares compounds with MrgX1 antag; Fluo-4 calcium fluorescence (FDSS); hits give high values; fluorescence ratio F(max-min)/F0 at 10 µM; actives 8.7% (n = 4,000); AID 624115;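 active = calcium fluorescence ratio at least three times the spread of buffer wells, meaning a non-specific response in parental cells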
* marks the source's active call; other numbers are inactive results; i = inactive; . = not tested or not shown.

SMILES	MrgX1 antag	RGS4 block	RGS4 act	MrgX1 ag	MrgX1 allo act	MrgX1 ag reconf	HEK293 Ca flux	HEK293 Ca counter	HEK293 Ca cntr2
COc1ccc2c(c1)CC/C(=C\Nc1ccc3c(c1)OCO3)C2=O	i	i	i	26.9*	i	i	i	i	i
CCOC(=O)CNc1nc(-c2ccncc2)nc2ccccc12	i	.	.	56.3*	i	235.6%*	i	i	46.6*
COc1ccc(C2C(C#N)=C(N)Oc3cccc(O)c32)cc1 (stereo not given)	i	i	i	28.4*	i	i	i	i	i
c1ccc2c(Cn3ccnc3)cccc2c1	i	i	i	i	i	.	.	.	.
CN1C(=O)C(CC(=O)NCC2CCCCC2)SC1=Nc1ccccc1 (stereo not given)	i	i	i	i	i	.	.	.	.
CC1(C)CSC(=NCc2ccccc2)N1C(=O)c1cccc([N+](=O)[O-])c1	i	i	i	84*	i	504.9%*	i	i	103*
CCn1c(SCC(=O)NC2CCCCC2)nc2ccccc2c1=O	i	i	i	i	i	.	.	.	.
CC1CC2(CCCCC2)N2C(=O)C(=O)c3cccc1c32 (stereo not given)	i	i	i	46*	i	195.8%*	i	i	i
Cc1cccc(C(=O)NC(=S)NNC(=O)Cc2ccccc2)c1	i	i	i	119*	i	638.0%*	i	i	137*
O=S(=O)(c1ccc(Br)cc1)N1CCN(Cc2ccco2)CC1	i	i	i	i	i	.	.	.	.
O=C(c1ccc(Cl)c(S(=O)(=O)N2CCCCC2)c1)N1CCN(c2ccccc2)CC1	i	i	i	i	i	.	.	.	.
CC(=O)c1cc2ccc(O)cc2oc1=O	i	i	i	i	i	.	.	.	.
COc1ccccc1/C=C1\Cc2ccccc2C1=O	i	i	i	i	i	.	.	.	.
COc1ccccc1-c1ccc(/C=C2\C=CC(=O)O2)o1	i	i	i	90.9*	i	i	0.199*	i	i
CCOC(=O)c1ccc2c(c1)N(CC#N)C(=O)C(C)(C)O2	i	i	i	50.4*	i	108.8%*	i	i	46.2*
CC(NC(=O)Cn1nc(C(F)(F)F)c2c1CCC2)c1ccccc1 (stereo not given)	i	i	i	30.9*	i	133.7%*	i	i	i
COc1ccc(-n2c(COc3ccc(C)cc3)n[nH]c2=S)cc1	i	i	i	i	i	.	.	.	.
O=C1/C(=C/c2cccs2)CCC/C1=C\c1cccs1	i	i	i	i	i	.	.	.	.
CC(=O)Nc1ccc(/C=N\NC(=O)CNS(=O)(=O)c2ccc([N+](=O)[O-])cc2)cc1	i	i	i	i	i	.	.	.	.
O=C(/C=C/c1ccccc1)NC(=S)NNC(=O)Cc1cccs1	i	i	i	71.3*	i	262.1%*	i	i	73*
CCOc1ccccc1N(CC(=O)N1CCCCCC1)S(=O)(=O)c1ccc(C)cc1	i	i	i	34.4*	i	141.6%*	i	i	50.2*
Cc1ccc(OCC(=O)NNC(=S)NC(=O)C(C)(C)C)c(Br)c1	i	i	i	65.6*	i	507.6%*	i	i	97.3*
CCC(C)NC(=O)CN1c2cccc3cccc(c23)S1(=O)=O (stereo not given)	i	i	i	i	i	.	.	.	.
S=C(NCc1ccco1)NCC1CCCO1 (stereo not given)	i	i	i	i	i	.	.	.	.
Cc1cc(NCc2ccccc2)nc2ccccc12	i	i	i	82.8*	i	292.5%*	i	i	i
SMILES	MrgX1 antag	RGS4 block	RGS4 act	MrgX1 ag	MrgX1 allo act	MrgX1 ag reconf	HEK293 Ca flux	HEK293 Ca counter	HEK293 Ca cntr2
Nc1nc(Cl)nc(N(c2ccccc2)c2ccccc2)n1	i	i	i	i	i	.	.	.	.
N=c1c(S(=O)(=O)c2ccc(Cl)cc2)cc2c(=O)n3ccccc3nc2n1Cc1ccco1	i	i	i	i	i	.	.	.	.
COc1ccc(OCC(=O)NC(=S)Nc2ccc(S(=O)(=O)Nc3cc(C)on3)cc2)cc1	i	i	i	i	i	.	.	.	.
O=c1[nH][nH]c(-c2ccccc2)c1C=Nc1ccc(C(F)(F)F)cc1	i	i	i	i	i	.	.	.	.
CN(C)S(=O)(=O)c1cccc(-n2sc3ccccc3c2=O)c1	i	.	.	36.7*	i	225.1%*	i	i	49.7*
CN1CCc2c(sc3c2C(=O)NC(c2ccc(-c4ccc(Cl)cc4)o2)N3)C1 (stereo not given)	i	i	i	31.2*	i	i	i	i	i
CC1(c2ccc(OC(F)F)cc2)NC(=O)N(CC(=O)Nc2cccnc2Cl)C1=O (stereo not given)	i	i	i	33.4*	i	136.8%*	i	i	47*
Cn1c(-c2c(N)n(CCCc3ccccc3)c3nc4ccccc4nc23)nc2ccccc21	.	i	i	.	.	.	.	.	.
CC(=O)C1=C(C)Nc2ncnn2C1c1ccc(Br)cc1 (stereo not given)	i	i	i	i	i	.	.	.	.
COc1ccc(N=C2NC(=O)S/C2=C\c2ccc(N(C)C)cc2)cc1	i	i	-7.19*	26.5*	i	230.3%*	i	i	56.9*
O=C(NC(=S)NNC(=O)c1cccs1)c1ccc(Br)o1	i	i	i	100*	i	710.5%*	i	i	137*
C=CCc1c(Cl)nc(C)nc1NCc1ccccc1	i	i	i	i	i	.	.	.	.
COc1ccc(OC)c(NC(=O)Nc2c(O)ccc3ccccc23)c1	i	i	i	28.9*	i	i	i	i	i
O=C(CSc1ccccc1)Nc1ccc(C(=O)Nc2ccc(O)cc2)cc1	.	i	i	.	.	.	.	.	.
